Screening results (PubChem BioAssay)
Shown are actives, neighbours in structure and some others; about 6.8% of the full set was active somewhere.
AI-2 QS modul: Vibrio harveyi AI-2 quorum sensing modulation | Vibrio harveyi JMH597 AI-2 luminescence/OD600 ratio, 9 h; active compounds read low; strain lacks LuxN and CqsS sensors; 0 = neutral-control median | activity change, % at 7.5 µM | 300,000 tested, 0.4% active | AID 2094; in the data active = activity change below about -75%, passing the limit was not always enough; inconclusive = no clear call, values can overlap the other calls;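 also: luminescence divided by OD600 gain over 9 h not by final OD600 alone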
HSF-1 act: increases HSF-1 driven luciferase reporter signal. AID 504408. activation, % at 9 µM. 300,000 tested, 1.7% active. NIH3T3-HGL HSF-1 luciferase reporter, MG132, 8 h; 100% = twice DMSO control signal;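 active = mean replicate activation of at least 50% with a set share of replicates each reaching 50%; inconclusive = only one of those two conditions met; inactive = mean below 50% and too few replicates reaching it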
PHOSPHO1 inh: PHOSPHO1 (human) inhibition | Q8TCT1 | recombinant PHOSPHO1, absorbance phosphatase assay | inhibition, % at 13.3 µM | 290,000 tested, 1.1% active; in the data active = inhibition above about 60%
Target sequence (Q8TCT1 whole entry, looked up): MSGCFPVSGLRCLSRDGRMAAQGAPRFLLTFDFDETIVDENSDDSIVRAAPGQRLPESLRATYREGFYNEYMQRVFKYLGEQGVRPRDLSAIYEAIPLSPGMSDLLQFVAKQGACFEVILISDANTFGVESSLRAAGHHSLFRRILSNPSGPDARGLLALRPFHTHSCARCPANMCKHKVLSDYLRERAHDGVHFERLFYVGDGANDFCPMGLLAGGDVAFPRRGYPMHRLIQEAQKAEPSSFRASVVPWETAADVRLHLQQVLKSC
ALR H2O2 inh: inhibitors of human sulfhydryl oxidase ALR; 290,000 tested, 3.8% active; inhibition, % (no concentration beside the values); purified ALR, DTT oxidation, H2O2 HRP-luminol luminescence; P55789;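 active = mean replicate inhibition above about 79%, with every replicate also reaching it, limit read from the data; inconclusive = only one of the two criteria met; inactive = mean below limit and not every replicate reaching it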
Target sequence (P55789 whole entry, looked up): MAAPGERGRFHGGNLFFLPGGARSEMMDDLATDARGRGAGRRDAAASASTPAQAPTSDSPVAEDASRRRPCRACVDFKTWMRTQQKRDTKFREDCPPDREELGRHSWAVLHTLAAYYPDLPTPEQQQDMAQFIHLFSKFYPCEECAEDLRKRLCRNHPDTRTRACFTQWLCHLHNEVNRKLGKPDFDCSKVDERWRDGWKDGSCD
HCV core dimer: HCV core protein dimerization inhibition. TR-FRET GST/Flag-core106 dimerization, 1536-well. inhibition, % at 5 µM. 300,000 tested, 0.33% active;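 active = inhibition above the mean of all tested compounds plus 3 SD, set per screening campaign, cut at about 45% in these data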
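Assay system: GST-tagged and Flag-tagged HCV core protein residues 1-106 / Times: compound-protein-antibody incubation 4 h at 22.5 °C / Signal: time-resolved FRET, ex 340 nm, em 617 and 671 nm / Evaluation: % inhibition based on acceptor/donor emission ratio / Benchmarks: wells lacking GST-core106 and wells with excess unlabelled core106 / Repeats: singlicate, one well per compound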
HSF1 inh: HSF1 inhibition; NIH3T3-HGL HSE-luciferase, MG132-induced, luminescence 8 h; active compounds read low; activity change, negative = inhibition, % at 7.5 µM (by protocol); 300,000 tested, 0.77% active; AID 2098;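 active = more than half of replicate wells show activity change below -50%, luminescence cut by over half; inconclusive = some wells, but at most half, below -50%; inactive = no replicate well below -50%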;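 also: luciferase reports HSF-1 transcriptional activity via heat shock element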
A number is an active result; i = inactive; ? = inconclusive; nt = not tested or not shown.

SMILES	AI-2 QS modul	HSF-1 act	PHOSPHO1 inh	ALR H2O2 inh	HCV core dimer	HSF1 inh
CCOC(=O)C1CCCN(C(=O)c2ccc3c(c2)N(Cc2ccccc2)C(=O)c2ccccc2S3=O)C1 (stereo not given)	i	i	i	i	i	i
O=C(Cn1nc(-c2ccccc2Cl)ccc1=O)Nc1ccccc1-c1ccccc1	i	53	i	i	i	i
Cn1cccc1CC(=O)NNC(=S)NC(=O)c1ccc(F)cc1	i	i	92	95	i	i
Cc1oc(-c2ccccc2Cl)nc1CS(=O)CC(=O)NCc1cccs1 (stereo not given)	i	i	i	nt	i	i
Cc1ccc(C(=O)CSc2ncnc3ccccc23)o1	i	i	i	99	i	i
COC(=O)c1[nH]c2ccc(C)cc2c1NC(=O)C1=COCCO1	i	i	i	i	i	i
Cc1cccc(-c2nc(CSCC(=O)NCc3cccs3)c(C)o2)c1	i	i	i	98	i	i
CCn1nc(NS(=O)(=O)c2cccc3nonc23)c2cc3ccc(C)cc3nc21	i	i	i	91	i	i
COc1ccc(-c2cccc(-c3nc4ccc(Cl)cn4c3NC3CCCCC3)c2)cc1	nt	nt	nt	i	nt	nt
Cc1ccc(NC2CCCN(C(=O)c3snnc3C)C2)cc1C (stereo not given)	i	i	i	99.0	i	i
C/C(CCc1oc2c(Br)cc(Br)cc2c1-c1ccc(C)o1)=N\O	i	80	i	i	i	i
NC(=O)c1cc2cc(Br)ccc2oc1=NCc1ccccc1	i	190.1	i	i	i	i
c1ccc(CCNc2ncnc3nc[nH]c23)cc1	i	i	i	i	i	i
CC[n+]1c(/C=C/N(C)c2ccccc2)oc2ccc(Cl)cc21	i	i	i	i	i	i
Nc1ccccc1N=c1ssnc1Cl	nt	nt	i	nt	nt	nt
O=C(N/N=C/c1ccccc1O)C1(O)c2ccccc2-c2ccccc21	i	i	i	i	i	i
CSc1ccc(CCNS(=O)(=O)c2csc(C(N)=O)c2)cc1	i	i	i	i	i	i
COCOc1ccc(C=O)c(OCOC)c1	i	i	nt	i	i	i
C=CCN(C(=O)Cn1nc(C)n2c(cc3cc(C)ccc32)c1=O)c1ccccc1	i	i	i	i	i	i
COc1cc(CNn2c(C)n[nH]c2=S)cc(Cl)c1OCc1ccc(F)cc1	i	i	90	i	i	i
O=C(COC(=O)C1CCN(c2ccc(C(F)(F)F)cn2)CC1)c1ccccc1	i	i	nt	i	i	i
C=CC(=O)N1CCCC(Nc2nc(Nc3ccc(N(C)C(=O)CC)cc3C)nc3nc[nH]c23)C1 (stereo not given)	nt	nt	nt	i	nt	nt
S=c1[nH]nc(Cc2ccccc2)n1Cc1ccco1	i	i	i	88.8	i	i
COc1ccc(NC2=C(Cl)C(=O)N(CCc3ccccc3)C2=O)cc1	i	59	i	i	i	i
COc1ccc(CNC(=O)CN(Cc2ccccc2)C(=O)CCC(=O)Nc2nccs2)cc1	i	70.3	i	nt	i	i
SMILES	AI-2 QS modul	HSF-1 act	PHOSPHO1 inh	ALR H2O2 inh	HCV core dimer	HSF1 inh
Cn1ccnc1SCc1cn2ccccc2n1	i	i	i	94	i	i
O=C(N/N=C/C(Br)=C\c1ccccc1)c1ccco1	i	108	i	i	i	i
Cc1ccc2[nH]c(O)c(N=Nc3ccccc3C)c2c1	i	i	i	nt	i	-63.4
O=C1Nc2ccccc2N=C(c2ccccc2)c2ccccc21	i	nt	i	83.5	i	i
COC(=O)c1ccc(NCCc2csc(-c3ccc(C)cc3)n2)c([N+](=O)[O-])c1	i	i	i	i	i	i
COc1cc2c(cc1OC)CN(CC(=O)Nc1ccc(C)cc1)CC2	i	i	i	i	i	i
COc1ccc(N2C(=O)CSC2c2ccccc2[N+](=O)[O-])cc1 (stereo not given)	i	i	i	99	i	i
CCc1ccccc1N1CC(C(=O)N2Cc3ccccc3CC2C(N)=O)CC1=O (stereo not given)	nt	nt	nt	i	nt	nt
Cc1ccc(Cn2ccsc2=NC(=O)CCl)cc1	i	nt	i	97	i	nt
Cc1cc(C)nc(N/N=C/c2ccccc2)n1	i	i	i	i	i	i
CC(C)(C)n1cnc2cc(NCc3ccccc3O)ccc21	i	i	i	99	i	i
CCc1ccc(NC(=O)c2ccc3c(c2)C(=O)N(CCOC)C3Nc2ccc(CC)cc2)cc1 (stereo not given)	i	i	i	i	i	i
CCOc1ccc(NC2CCN(C(C)=O)CC2)cc1	i	i	i	91	i	i
O=C(NNc1nc2ccccc2nc1C(F)(F)F)c1ccccc1	i	i	i	98	i	i
O=C(Nc1ccc(S(=O)(=O)Nc2ncccn2)cc1)C1=COCCO1	i	i	nt	97.1	i	i
COc1ccccc1OCC(=O)Nc1ccc(S(=O)(=O)N2CCCC2)cc1	?	i	i	i	i	-62.0
N#CC(=C1N=c2ccccc2=N1)c1c(O)[nH]c2ccccc12	nt	nt	i	nt	nt	nt
Cn1cccc1/C=N/n1c(-c2ccc(Cl)cc2Cl)n[nH]c1=S	i	i	77	97	i	i
CC(=O)C[C@H](O)CC(=O)[C@@H]1OC(=O)CCCCCCCCc2ccccc21	nt	nt	nt	i	nt	nt
CCN(/C=N/S(=O)(=O)c1ccc(Cl)cc1)CC	i	i	i	i	i	i
Cc1ccc(/C=C/c2ccc3cccc(O)c3n2)s1	i	85	i	i	i	i
Cc1ccc2nc(-c3ccc(O)c(O)c3)cn2c1	i	i	i	98.8	i	i
COc1cc(/C=c2\s/c(=C(/C#N)C(=O)N3CCCC3)n(-c3ccccc3)c2=O)ccc1O	i	nt	i	i	i	nt
COc1ccc(NC(=O)C2=CC(c3cccs3)=NS(=O)(=O)N2C)cc1	i	i	i	i	i	i
FC(F)(F)c1cc(-c2ccco2)nc(NCc2ccccc2)n1	i	i	i	98	i	i
SMILES	AI-2 QS modul	HSF-1 act	PHOSPHO1 inh	ALR H2O2 inh	HCV core dimer	HSF1 inh
O=c1c2ccccc2cnn1-c1nc2ccccc2[nH]1	i	i	i	nt	nt	-83
CS(=O)(=O)Cc1nc2ccccc2oc1=O	i	i	i	99	i	i
CCCCN=C(NNc1ccc(Br)cc1)C(=O)OCC	i	i	i	99.2	i	i
N/C(=N\OC(=O)COc1ccc(Br)cc1Cl)c1cccnc1	i	60	i	i	i	i
COc1ccc(-n2nnc3c(SCC(=O)Nc4ccc5c(c4)OCCO5)ncnc32)cc1	nt	nt	i	98.6	i	nt
CC(C)CN1C(=O)C(=O)N(CC(=O)c2ccc[nH]2)C1=O	i	i	nt	nt	i	i
COc1cccc(CC(NC(C)=O)C(=O)NC2CCN(S(=O)(=O)c3ccc(F)cc3)CC2)c1OC (stereo not given)	i	i	i	i	i	i
O=C(CNC1CCCCCC1)c1cccs1	i	i	i	nt	i	i
COc1ccc(NC(=O)/C=C2\SC(=O)NC2=O)cc1	i	i	i	97	i	i
Oc1[nH]c(N=C2N=c3ccccc3=N2)c2ccccc12	i	288	i	i	i	i
